Results as given in ChEMBL document CHEMBL1629563, “Pharmacokinetic and safety evaluation of BILR 355, a second-generation nonnucleoside reverse transcriptase inhibitor, in healthy volunteers” (Antimicrob Agents Chemother, 2008).

How the values were obtained:
[1] = AUC (0 to last) in healthy human at 100 mg, po administered as single dose; type: ADME, organism-based; set-up: dose 100 mg, time 0 - last, route oral; conditions: plasma
Outline: (§1)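 Healthy male volunteers, six active plus two placebo per dose group, single oral dose in PEG solution with 200 ml water after overnight fast; breakfast 60 to 90 min post-dose. EDTA plasma sampled predose to 144 h. Assayed by validated LC-MS/MS after protein precipitation. Noncompartmental analysis, AUC by linear up/log down trapezoidal rule; Vss = CL/F·(MRTp.o. − 1/Ka).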

Homo sapiens [2] = assay: Toxicity in healthy human assessed as occurrence of maculopapular rash at 25 mg, po administered as single dose coadministered with 100 mg of ritonavir; type: organism-based; conditions: in vivo
[3] = Apparent volume of distribution in terminal phase in healthy human at 25 mg, po administered as single dose coadministered with 100 mg of ritonavir; type: ADME, organism-based; conditions: in vivo, read-out: Vz/F
Outline: (§2)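 Healthy male volunteers, fasted overnight, got one oral dose of BILR 355 in PEG solution with 200 ml water. Ritonavir 100 mg was given 10 h before and again with the dose. Plasma was sampled (EDTA) from predose to 144 h and assayed by validated LC-MS/MS. Cmax and Vz/F came from noncompartmental analysis. Vss/F = CL/F·(MRTp.o. − 1/Ka), with Ka from compartmental modelling.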

[4] = Drug excretion in healthy human urine assessed as unchanged drug at 62.5 mg, po administered as single dose coadministered with 100 mg of ritonavir by high-pressure liquid chromatography-tandem mass spectrometry/mass spectrometry method; type: ADME, organism-based; conditions: read-out: Drug uptake
Outline: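 Ritonavir 100 mg was given 10 h before and with one oral dose of BILR 355 in PEG solution. Urine was collected by weight as predose blank, then 0-6, 6-24 and 24-72 h, stored at −20°C and assayed by LC-MS/MS. fe = unchanged drug excreted (Ae) as a percentage of dose. Line 50: high-fat breakfast 30 min before dosing.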

[5] = Apparent volume of distribution at steady state in healthy human at 87.5 mg, po administered as single dose coadministered with 100 mg of ritonavir; type: ADME, organism-based; conditions: in vivo, read-out: Vss/F; outline: as §2
Homo sapiens [6] = assay: Toxicity in healthy human assessed as occurrence of maculopapular rash at 37.5 mg, po administered as single dose coadministered with 100 mg of ritonavir; type: organism-based; conditions: in vivo
[7] = Apparent oral clearance in healthy human at 50 mg, po administered as single dose; type: ADME, organism-based; conditions: in vivo; outline: as §1
Homo sapiens [8] = assay: Toxicity in healthy human assessed as occurrence of nausea at 100 mg, po administered as single dose relative to control; type: organism-based; conditions: in vivo
[9] = Apparent oral clearance in high fat fed healthy human at 50 mg, po administered as single dose coadministered with 100 mg of ritonavir; type: ADME, organism-based; conditions: in vivo
Outline: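 Fed cohort of 6 healthy men given an FDA-type high-fat breakfast (about 150, 250 and 500 to 600 cal from protein, carbohydrate and fat) 30 min before dosing. Ritonavir 100 mg given 10 h earlier and again with the single oral dose in PEG solution. Plasma sampled to 144 h, LC-MS/MS, noncompartmental analysis.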

[10] = Half life in healthy human at 12.5 mg, po administered as single dose coadministered with 100 mg of ritonavir; type: ADME, organism-based; conditions: in vivo
[11] = Apparent oral clearance in healthy human at 100 mg, po administered as single dose; type: ADME, organism-based; conditions: in vivo; outline: as §1
[12] = Apparent oral clearance in healthy human at 12.5 mg, po administered as single dose; type: ADME, organism-based; conditions: in vivo; outline: as §1
[13] = Renal clearance in healthy human at 87.5 mg, po administered as single dose coadministered with 100 mg of ritonavir by high-pressure liquid chromatography-tandem mass spectrometry/mass spectrometry method; type: ADME, organism-based, Kidney; conditions: in vivo, read-out: CL_renal (converted)
Outline: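 Healthy male volunteers, fasted overnight, got one oral dose in PEG solution with 200 ml water. Ritonavir 100 mg was given 10 h before and again with the dose. Urine was collected quantitatively over 0–6, 6–24 and 24–72 h and stored at −20°C, then assayed by validated HPLC-MS/MS. CLR = amount excreted unchanged over an interval / plasma AUC over the same interval.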

Homo sapiens [14] = assay: Toxicity in healthy human assessed as occurrence of diarrhea at 50 mg, po administered as single dose coadministered with 100 mg of ritonavir; type: organism-based; conditions: in vivo
Homo sapiens [15] = assay: Toxicity in healthy human assessed as occurrence of migraine at 100 mg, po administered as single dose relative to control; type: organism-based; conditions: in vivo
Homo sapiens [16] = assay: Toxicity in healthy human assessed as occurrence of palpitations at 1 mg, po administered as single dose relative to control; type: organism-based; conditions: in vivo
Homo sapiens [17] = assay: Toxicity in healthy human assessed as occurrence of fatigue at 75 mg, po administered as single dose relative to control; type: organism-based; conditions: in vivo
Homo sapiens [18] = assay: Toxicity in high fat fed healthy human assessed as occurrence of diarrhea at 50 mg, po administered as single dose coadministered with 100 mg of ritonavir; type: organism-based; conditions: in vivo
[19] = Apparent oral clearance in healthy human at 25 mg, po administered as single dose coadministered with 100 mg of ritonavir; type: ADME, organism-based; conditions: in vivo
Outline: (§3)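 Healthy male volunteers, fasted. Ritonavir 100 mg given 10 h before and again together with single oral BILR 355 in PEG solution. EDTA plasma sampled predose to 144 h. LC-MS/MS assay after protein precipitation. Noncompartmental analysis, AUC by linear up/log down trapezoidal rule; Vss = CL/F·(MRTp.o. − 1/Ka).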

[20] = Mean residence time in healthy human at 25 mg, po administered as single dose coadministered with 100 mg of ritonavir; type: ADME, organism-based; conditions: in vivo
Homo sapiens [21] = assay: Toxicity in healthy human assessed as occurrence of migraine at 12.5 mg, po administered as single dose relative to control; type: organism-based; conditions: in vivo
[22] = Apparent volume of distribution at steady state in healthy human at 25 mg, po administered as single dose; type: ADME, organism-based; conditions: in vivo, read-out: Vss/F; outline: as §1
[23] = Apparent volume of distribution in terminal phase in healthy human at 75 mg, po administered as single dose; type: ADME, organism-based; conditions: in vivo, read-out: Vz/F
Outline: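 Single fasting oral dose of BILR 355 in PEG solution with 200 ml tap water, given to healthy males. Standard breakfast came 60-90 min after the dose. EDTA plasma was sampled predose to 144 h, stored below −18°C and assayed by LC-MS/MS after protein precipitation. Noncompartmental analysis gave Vz/F. Vss/F = CL/F·(MRTp.o. − 1/Ka), with Ka from compartmental modelling.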

Homo sapiens [24] = assay: Toxicity in healthy human assessed as occurrence of fatigue at 37.5 mg, po administered as single dose coadministered with 100 mg of ritonavir; type: organism-based; conditions: in vivo
[25] = AUC (0 to infinity) in healthy human at 50 mg, po administered as single dose coadministered with 100 mg of ritonavir; type: ADME, organism-based; set-up: dose 50 mg, time infinity, route oral; conditions: plasma; outline: as §3
[26] = Apparent oral clearance in healthy human at 37.5 mg, po administered as single dose coadministered with 100 mg of ritonavir; type: ADME, organism-based; conditions: in vivo; outline: as §3
Homo sapiens [27] = assay: Toxicity in healthy human assessed as occurrence of neurological eyelid disorder at 1 mg, po administered as single dose relative to control; type: organism-based; conditions: in vivo

AUC(0-t) [1]: 1300 ng·h/mL
Vd/F [3]: 97.6 L
dose excreted [4]: 5.05%
Vd/F [5]: 112 L
CL/F [7]: 2150 mL/min
CL/F [9]: 104 mL/min
half-life [10]: 15.9 h
CL/F [11]: 1320 mL/min
CL/F [12]: 4100 mL/min
CL renal [13]: 8.2 mL/min
CL/F [19]: 98 mL/min
MRT [20]: 18.1 h
Vd/F [22]: 914 L
Vd/F [23]: 832 L
AUC(0-inf) [25]: 6800 ng·h/mL
CL/F [26]: 109 mL/min
SMILES: CCN1c2ncc(CCOc3cc[n+]([O-])c4ccccc34)cc2C(=O)N(C)c2cccnc21 [BILR 355]
Activity (Homo sapiens [2]): 16.7%
Activity (Homo sapiens [6]): 16.7%
Activity (Homo sapiens [8]): 0%
Activity (Homo sapiens [14]): 0%
Activity (Homo sapiens [15]): 0%
Activity (Homo sapiens [16]): 0%
Activity (Homo sapiens [17]): 16.7%
Activity (Homo sapiens [18]): 0%
Activity (Homo sapiens [21]): 0%
Activity (Homo sapiens [24]): 0%
Activity (Homo sapiens [27]): 0%
